These results are taken from ChEMBL document CHEMBL1833936, “7-azaindenoisoquinolines as topoisomerase I inhibitors and potential anticancer agents” (J Med Chem, 2011).

In brackets after ≈: the same amount, converted by molar mass. Activity calls are given as the source filed them. The calls are words filed in the database; no cut-off is given here.

In one series the test system is MCF7. The series is described as follows: Cytotoxicity against human MCF7 cells after 48 hrs by SRB assay. The format is functional. The following applies: MCF7, 48 h. Put shortly: (§1)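 NCI 60-cell-line screen. Cells incubated 48 h with five 10-fold dilutions starting at 100 μM, then stained with sulforhodamine B. Optical density relative to control plotted against log concentration.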

Series [1] has as its target T1, DNA topoisomerase 1 (Homo sapiens) (UniProt P11387).
T1 sequence (whole entry): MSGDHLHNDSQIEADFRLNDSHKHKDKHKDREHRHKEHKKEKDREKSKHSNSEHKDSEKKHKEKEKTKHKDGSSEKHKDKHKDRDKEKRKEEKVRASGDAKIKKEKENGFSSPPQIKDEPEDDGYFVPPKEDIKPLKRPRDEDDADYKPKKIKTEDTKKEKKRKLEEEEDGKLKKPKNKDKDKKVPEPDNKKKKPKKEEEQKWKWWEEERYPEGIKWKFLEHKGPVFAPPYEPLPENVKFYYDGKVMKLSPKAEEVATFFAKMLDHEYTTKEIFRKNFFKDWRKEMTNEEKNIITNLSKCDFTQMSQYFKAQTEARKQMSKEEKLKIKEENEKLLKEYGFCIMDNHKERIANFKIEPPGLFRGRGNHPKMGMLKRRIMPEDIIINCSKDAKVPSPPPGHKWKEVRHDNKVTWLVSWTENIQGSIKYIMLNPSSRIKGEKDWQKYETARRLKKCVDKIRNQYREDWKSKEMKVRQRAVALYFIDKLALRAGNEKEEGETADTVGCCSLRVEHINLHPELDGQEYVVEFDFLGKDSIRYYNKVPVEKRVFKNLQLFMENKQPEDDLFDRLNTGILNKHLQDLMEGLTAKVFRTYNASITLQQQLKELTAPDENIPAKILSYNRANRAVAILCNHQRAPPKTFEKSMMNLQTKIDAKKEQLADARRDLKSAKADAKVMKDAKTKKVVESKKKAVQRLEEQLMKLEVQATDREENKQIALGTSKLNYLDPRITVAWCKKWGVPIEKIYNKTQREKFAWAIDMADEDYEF
The series is described as follows: Inhibition of human topoisomerase 1 assessed as inhibition of radiolabeled DNA fragment cleavage 0.1 to 100 uM after 20 mins by gel-based phosphoimaging relative to control. Put shortly:
(§2)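 Human recombinant Top1 purified from baculovirus. About 2 nM 117-bp DNA substrate, 3′-end-labeled with [α-32P]-dGTP by Klenow fill-in. Stopped with 0.5% SDS and formamide loading dye; 20% denaturing PAGE, phosphoimager. Tested at 0.1, 1, 10 and 100 μM.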

The subject of another series is OVCAR-3. Briefly: Cytotoxicity against human OVCAR3 cells after 48 hrs by SRB assay. The settings on record: OVCAR-3, 48 h. The format is functional. In outline: as §1
The next series concerns HCT-116. Briefly: Cytotoxicity against human HCT116 cells after 48 hrs by SRB assay. In kind it is functional. The following applies: HCT-116, 48 h. In outline: as §1
A general note: The SRB assay estimates cell density from bound dye.

Another series concerns DU-145. The series is described as follows: Cytotoxicity against human DU145 cells after 48 hrs by SRB assay. In kind it is functional. The following applies: DU-145, 48 h. In outline: as §1
The next series concerns HOP-62. The series is described as follows: Cytotoxicity against human HOP62 cells after 48 hrs by SRB assay. In kind it is functional. The following applies: HOP-62, 48 h. Put shortly: as §1
For the next series, the system named is UACC-62. The series is described as follows: Cytotoxicity against human UACC62 cells after 48 hrs by SRB assay. The settings on record: UACC-62, 48 h. The format is functional. In outline: as §1
The next series deals with SF-539. The series is described as follows: Cytotoxicity against human SF539 cells after 48 hrs by SRB assay. In kind it is functional. The settings on record: SF-539, 48 h. In outline:
as §1

In a further series the test system is SN12C. The series is described as follows: Cytotoxicity against human SN12C cells after 48 hrs by SRB assay. In kind it is functional. In outline:
as §1

The nature of series [2]: Aqueous solubility at pH 7.5 after 24 hrs by HPLC. The format is physicochemical. Put shortly:
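Solid sample (4–10 mg) shaken in 1 M Tris buffer pH 7.5 for 24 h at 25 °C, then centrifuged and supernatant filtered. Supernatant analysed by reverse-phase C18 HPLC eluting methanol (1% TFA)/water 90:10. Concentration from one-point calibration against buffer solutions of known concentration.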

Series [3] addresses T1, DNA topoisomerase 1 (Homo sapiens). Briefly: Inhibition of human topoisomerase 1 assessed as inhibition of radiolabeled DNA fragment cleavage after 20 mins by gel-based phosphoimaging relative to control. In outline:
as §2

Series [4] shares this target. The series is described as follows: Inhibition of human topoisomerase 1-mediated DNA relaxation assessed as DNA intercalation at 1 to 100 uM after 30 mins by gel electrophoresis relative to control. In outline: (§3)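 Two-step unwinding assay. SV40 DNA first fully relaxed with excess Top1 for 15 min at 37 °C without drug. Relaxed DNA then incubated 30 min at 37 °C with drug at 1, 3, 10, 30 or 100 μM. Control was a further 30 min incubation at 37 °C without drug. Products resolved on gel.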

Series [5] has the same target. Briefly: Inhibition of human topoisomerase 1 assessed as inhibition of radiolabeled DNA fragment cleavage up to 100 uM after 20 mins by gel-based phosphoimaging relative to control. Put shortly: as §2
For series [6] the target is unchanged. The series is described as follows: Inhibition of human topoisomerase 1-mediated DNA relaxation assessed as DNA intercalation at compound concentration above 3 uM after 30 mins by gel electrophoresis relative to control. Put shortly:
as §3

Series [7] has the same target. Briefly: Inhibition of human topoisomerase 1-mediated DNA relaxation assessed as DNA intercalation at 100 uM after 30 mins by gel electrophoresis relative to control. In outline: as §3

Regarding `CN(C)CCCn1c2c(c3ccc([N+](=O)[O-])cc3c1=O)C(=O)c1ccccc1-2`, the values for the GI50 in the series with MCF7 and in the series with OVCAR-3 were 240 nM and 32400 nM, respectively. The inhibition result in [1] was “Active”.

Turning to `O=C1c2cccnc2-c2c1c1ccccc1c(=O)n2CCCN1CCOCC1`, the GI50 in the series with HCT-116 is 1860 nM; in the series with MCF7, 2750 nM; in the series with OVCAR-3, 28200 nM; with DU-145, 3550 nM; with HOP-62, 35500 nM; in the series with UACC-62, greater than 100000 nM. For the same molecule, the 50% growth inhibitory concentration (GI50) in the series on SF-539 was 5620 nM; with SN12C, 5370 nM. In series [1], the inhibition entry was “Active”.

For the molecule `O=C1c2cccnc2-c2c1c1ccccc1c(=O)n2CCCNCCO`, the concentration for 50% growth inhibition (GI50) in the series with HCT-116 was determined as 300 nM; in the series on MCF7, 480 nM; in the series on OVCAR-3 it was 1550 nM; with DU-145, 410 nM; with HOP-62, 1410 nM; in the series with UACC-62, 3090 nM. The GI50 turned out to be 870 nM in the series with SF-539 and 760 nM in the series on SN12C. Moreover, the inhibition entry in [1] was “inactive”.

The molecule `COc1cc2c3c(n(CCCN(C)C)c(=O)c2cc1OC)-c1ccccc1C3=O` registered a solubility at 24 h in series [2] of 60 mM (≈ 23.5 mg/mL). Besides, the GI50 with MCF7 was determined as 6170 nM; in the series on HOP-62 it was 11500 nM; in the series on SF-539, 6170 nM; in the series on SN12C, 11000 nM. Further, the inhibition entry in series [1] was “Active”.

For `CN(C)CCCn1c2c(c3ccc([N+](=O)[O-])cc3c1=O)C(=O)c1cccnc1-2`, the concentration for 50% growth inhibition (GI50) in the series with HCT-116 stood at 440 nM; with MCF7, 360 nM; in the series with OVCAR-3, 2290 nM; with DU-145, 930 nM; with HOP-62 it was 2350 nM; in the series with UACC-62, 3310 nM. Further, the GI50 in the series on SF-539 was 2690 nM; in the series on SN12C, 1000 nM. For the same molecule, the inhibition result in series [1] was “Active”.

Regarding `CN(C)CCCn1c2c(c3ccccc3c1=O)C(=O)c1cccnc1-2`, the concentration for 50% growth inhibition (GI50) with HCT-116 stood at 410 nM; in the series with MCF7, 250 nM; in the series on OVCAR-3, 2570 nM; in the series on DU-145 it was 1350 nM; in the series on HOP-62, 1510 nM; with UACC-62 it was 2690 nM. Moreover, the GI50 amounted to 1910 nM in the series on SF-539 and 810 nM in the series on SN12C. Also, in [2], the solubility at 24 h is 24 mM (≈ 8 mg/mL). For the same molecule, the inhibition entry in [1] was “Active”.

With `COc1cc2c3c(n(CCCNCCO)c(=O)c2cc1OC)-c1ncccc1C3=O`, the GI50 with HCT-116 amounted to 150 nM; in the series with MCF7, 74 nM; in the series with OVCAR-3, 340 nM; in the series with DU-145, 320 nM; with HOP-62 it was 300 nM; in the series on UACC-62, 120 nM. For the same molecule, the GI50 in the series with SF-539 stood at 260 nM; with SN12C, 230 nM. Further, the inhibition entry in series [1] is “Active”.

Take `O=C1c2cccnc2-c2c1c1ccccc1c(=O)n2CCCn1ccnc1`: the GI50 stood at 1200 nM with HCT-116; 3390 nM with MCF7; 8710 nM in the series on OVCAR-3; 2880 nM in the series with DU-145; 7240 nM in the series on HOP-62; 35500 nM with UACC-62. In addition, the concentration for 50% growth inhibition (GI50) worked out at 5130 nM in the series with SF-539 and 3720 nM with SN12C. The inhibition entry in series [1] was “Active”.

Consider `COc1cc2c3c(n(CCCN4CCOCC4)c(=O)c2cc1OC)-c1ncccc1C3=O`, for which the GI50 in the series on HCT-116 is 220 nM; in the series with MCF7, 52 nM; with OVCAR-3 it was 370 nM; in the series with DU-145 it was 310 nM; with HOP-62 it was 300 nM; in the series with UACC-62, 95 nM. In addition, the GI50 in the series with SF-539 worked out at 290 nM; with SN12C, 520 nM. In series [3], the inhibition result is “Dose-dependent effect”. Moreover, the inhibition entry in [1] and in series [5] was “Active” each time. In series [4], the outcome was inactive.

For the molecule `COc1cc2c3c(n(CCCN)c(=O)c2cc1OC)-c1ncccc1C3=O`, the GI50 amounted to 380 nM with HCT-116; 49000 nM in the series on MCF7; 1580 nM in the series with OVCAR-3; 1620 nM with DU-145; 3020 nM with HOP-62; 8130 nM in the series on UACC-62. The figures for the GI50 with SF-539 and with SN12C were 2190 nM and 2880 nM, respectively. The inhibition entry in series [1] was “Active”.

`CN(C)CCCn1c2c(c3ccccc3c1=O)C(=O)c1ccccc1-2` showed a solubility at 24 h in series [2] of 0.28 mM (≈ 0.0931 mg/mL). Also, the GI50 came out at 550 nM in the series on MCF7 and 1660 nM in the series with OVCAR-3. The inhibition entry in series [1] was “Active”.

For `COc1cc2c3c(n(CCCn4ccnc4)c(=O)c2cc1OC)-c1ncccc1C3=O`, the inhibition entry in [3] is “Dose-dependent effect”. In addition, the inhibition entry in series [1] and in series [5] was “Active” throughout.

Consider `COc1cc2c3c(n(C)c(=O)c2cc1OC)-c1cc2c(cc1C3=O)OCO2`, for which the GI50 is 11500 nM in the series on HCT-116; 1910 nM in the series with MCF7; 4790 nM in the series on DU-145; 8510 nM in the series on HOP-62; 560 nM in the series with UACC-62; 1660 nM in the series with SF-539. The inhibition entry in series [1] is “Active”.

On to `COc1cc2c3c(n(CCCN(C)C)c(=O)c2cc1OC)-c1ncccc1C3=O`, for which the GI50 with HCT-116 came to 1580 nM; in the series on MCF7, 440 nM; in the series on OVCAR-3 it was 3550 nM; with DU-145 it was 1700 nM; in the series with HOP-62 it was 3390 nM; in the series on UACC-62, 13200 nM. For the same molecule, the GI50 came out at 4070 nM in the series with SF-539 and 3160 nM in the series on SN12C. For the same molecule, in series [6], the Activity entry is “Dose-dependent effect”. In addition, in [2], the solubility at 24 h came to 100 mM (≈ 39.3 mg/mL). In addition, the inhibition entry in [1] is “Active”. Also, in series [7], the outcome was Active.

For `O=C1c2cccnc2-c2c1c1ccc([N+](=O)[O-])cc1c(=O)n2CCCN1CCOCC1`, in series [1], the inhibition result is “Active”.

In the series on MCF7, `CC[C@@]1(O)C(=O)OCc2c1cc1n(c2=O)Cc2cc3ccccc3nc2-1` [CAMPTOTHECIN] returned a GI50 of 13 nM.

What is called GI50 is the concentration that inhibits growth by half. Low values mean greater sensitivity of the cells, high ones lower sensitivity of the cells. Usually solubility stands for the dissolved amount per volume that the medium holds.
